Sampled rows, rich in hits. Any-hit rate of the full collection: about 3.1%.
VIM-2 inhibitor: inhibitors of Pseudomonas aeruginosa VIM-2 metallo-beta-lactamase; inhibition, % at 5.6 µM; purified VIM-2, nitrocefin hydrolysis, epi-absorbance fluorescence; hit rate 0.89% among 290,000;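 active = inhibition above the mean of all tested compounds plus 3 SD, cutoff set per screening run, cut at about 7.5% in these data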;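 also: red hydrolysis product quenches plate fluorescence so inhibitors raise well fluorescence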
core dimer inh: blocks dimerization of HCV core protein | inhibition, % at 5 µM | TR-FRET GST/Flag-core106 dimerization, 1536-well | hit rate 0.33% among 300,000 | AID 1899;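 active = inhibition above the mean of all tested compounds plus 3 SD, set per screening campaign, cut at about 45% in these data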
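Test system: GST/Flag-tagged HCV core106 proteins; Medium: KF-containing HEPES buffer, pH 7.45, DTT, CHAPS, BSA; Times: compound-protein-antibody incubation 4 h at 22.5 °C; Detection: TR-FRET 671 and 617 nm emission; Benchmarks: wells lacking GST-core106 and wells with excess unlabelled core106.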
IMP-1 inh-1: inhibitors of Pseudomonas aeruginosa IMP-1 metallo-beta-lactamase; inhibition, % at 5.6 µM; purified IMP-1, nitrocefin hydrolysis, epi-absorbance fluorescence; hit rate 0.45% among 290,000;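 active = inhibition above the mean plus 3 SD of all compounds in the same screening run, cut at about 4.5% in these data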
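System: purified IMP-1 / Input: IMP-1 dispensed at 0.2 nM / Medium: 50 mM HEPES pH 7.1, 50 µM ZnSO4, 0.05% Brij 35 / Timing: 15 min enzyme–compound preincubation, then 25 min nitrocefin reaction, 25 °C / Technique: plate fluorescence quenching by hydrolysis product, ex 480/em 530 nm / Repeats: singlicate testing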
HCV NS3 hel inh: HCV NS3 helicase inhibition | NS3 helicase DNA unwinding, Cy5 molecular beacon fluorescence | inhibition, % at 10.9 µM | hit rate 0.56% among 290,000 | AID 1800;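 active = inhibition above the mean of all tested compounds plus 3 SD, set per campaign, cut at about 35% in these data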
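Test system: hepatitis C virus NS3 helicase domain fragment enzyme. Also added: annealed dual-labelled DNA beacon duplex, ATP-started. Timing: 60 min unwinding reaction at 25 °C after ATP addition. Technique: Cy5 fluorescence. Measure: % inhibition of unwinding.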
SUMO HTRF inh: inhibitors of human SUMOylation (UBC9). P63279. HTRF SUMOylation assay, SAE1/SAE2 + UBC9, in vitro. inhibition, % at 35 µM. hit rate 0.36% among 290,000. AID 2006; in the data active = inhibition above about 50%, passing the limit was not always enough
Target sequence (P63279 whole entry, looked up): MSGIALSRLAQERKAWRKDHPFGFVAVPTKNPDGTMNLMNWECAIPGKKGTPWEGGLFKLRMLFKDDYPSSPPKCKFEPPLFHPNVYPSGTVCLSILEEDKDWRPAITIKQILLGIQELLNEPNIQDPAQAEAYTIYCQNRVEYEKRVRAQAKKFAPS
PHOSPHO1 block: blocks human PHOSPHO1 phosphatase activity; Q8TCT1; recombinant PHOSPHO1, absorbance phosphatase assay; inhibition, % at 13.3 µM; hit rate 1.1% among 290,000; in the data active = inhibition above about 60%
Target sequence (Q8TCT1 whole entry, looked up): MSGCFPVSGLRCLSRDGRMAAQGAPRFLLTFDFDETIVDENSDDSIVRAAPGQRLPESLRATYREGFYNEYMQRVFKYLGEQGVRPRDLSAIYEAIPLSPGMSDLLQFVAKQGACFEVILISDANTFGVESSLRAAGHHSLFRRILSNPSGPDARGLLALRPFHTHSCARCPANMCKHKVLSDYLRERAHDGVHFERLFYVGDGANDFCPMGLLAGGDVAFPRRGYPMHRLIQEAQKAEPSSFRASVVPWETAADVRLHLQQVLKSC
IMP-1 inh-2: selectivity counter-screen for VIM-2 inhibitors: IMP-1 metallo-beta-lactamase inhibitors; shares compounds with VIM-2 inhibitor; purified IMP-1, nitrocefin hydrolysis, epi-absorbance fluorescence; inhibition, % at 5.6 µM; 1,300 tested, under 10 active; call rule not given here
VIM-2 FRET inh: counter-screen for VIM-2 inhibitors: epi-absorbance artifacts via FRET. AID 1857. purified VIM-2, CCF2 FRET substrate hydrolysis. shares compounds with VIM-2 inhibitor. inhibition, % at 5.6 µM. hit rate 23% among 1,300;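 active = inhibition above the mean of all tested compounds plus 3 SD, cut at about 19% in these data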
TEM-1 inh: selectivity counter-screen for VIM-2 inhibitors: E. coli TEM-1 inhibitors; shares compounds with VIM-2 inhibitor; Purified TEM-1, nitrocefin hydrolysis, epi-absorbance fluorescence; inhibition, % at 5.6 µM; hit rate 3% among 1,300;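 active = inhibition above that campaign's mean inhibition plus 3 SD, cut at about 0.46% in these data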
VIM-2 inh conf: confirmation of P. aeruginosa VIM-2 metallo-beta-lactamase inhibitors; hit rate 96% among 1,300; purified VIM-2, nitrocefin hydrolysis, epi-absorbance; shares compounds with VIM-2 inhibitor; inhibition, % at 5.6 µM;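 active = inhibition of the VIM-2 beta-lactamase enzyme above about 11% from the earlier first-round screen, limit read from the data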
Of the large screens only hits and unclear results are named; the others gave an inactive call (follow-up assays come after a bar, where shown).

CC1CCCC(NC(=S)Nc2cccc(S(=O)(=O)N(C)C)c2)C1C (stereo unspecified)	none
CCc1nc(N2CCN(C(=O)c3ccco3)CC2)c2oc3ccccc3c2n1	VIM-2 inhibitor 33 | IMP-1 inh-2 inactive | VIM-2 FRET inh inactive | TEM-1 inh inactive | VIM-2 inh conf 41
S=C(Nc1cccnc1)N1CCN(c2ccccc2Cl)CC1	none
O=C(CN1CCN(S(=O)(=O)c2ccc(Br)cc2)CC1)N/N=C/c1ccccc1C(=O)O	none (no result: SUMO HTRF inh)
CC1CC(C)CN(c2ccc([N+](=O)[O-])cc2-c2nn[nH]n2)C1 (stereo unspecified)	VIM-2 inhibitor 33 | IMP-1 inh-2 inactive | VIM-2 FRET inh 61 | TEM-1 inh 2.3 | VIM-2 inh conf 45
Nc1nc(NCCCN2CCOCC2)nc(Nc2ccccc2F)c1[N+](=O)[O-]	VIM-2 inhibitor 29 | IMP-1 inh-2 inactive | VIM-2 FRET inh inactive | TEM-1 inh inactive | VIM-2 inh conf 51
CN(CC(=O)NCCc1ccccc1)S(=O)(=O)c1ccc(Br)s1	none
COc1cc(C(C(=O)NC2CCCCC2)N(Cc2cccs2)C(=O)Cc2c[nH]c3ccccc23)cc(OC)c1OC (stereo unspecified)	none
CCN1C(=O)[C@@H]2Cc3c([nH]c4ccccc34)C(c3ccc(OC)cc3)N2C1=S (stereo partly specified)	none
NC(=O)SCC(=O)Nc1ccccc1C(=O)O	VIM-2 inhibitor 13 | IMP-1 inh-2 inactive | VIM-2 FRET inh 50 | TEM-1 inh inactive | VIM-2 inh conf 31
NC(=S)Nc1ccc(Cl)c(Cl)c1	none
CSCC[C@H](NC(=O)[C@H](Cc1ccccc1)n1c(=O)[nH]c2ccccc2c1=O)C(=O)N1CCC[C@H]1C(=O)O	none
O=C([C@H](O)c1ccccc1)N1CCC[C@H]1CO	none
Fc1ccc(-c2ccc(/C=N\n3cnnc3)o2)cc1Cl	VIM-2 inhibitor 45 | IMP-1 inh-2 inactive | VIM-2 FRET inh inactive | TEM-1 inh inactive | VIM-2 inh conf 57
O=C(c1ccco1)N1N=C(c2ccc(Cl)cc2)CC1c1ccco1 (stereo unspecified)	VIM-2 inhibitor 35 | IMP-1 inh-2 inactive | VIM-2 FRET inh 69 | TEM-1 inh inactive | VIM-2 inh conf 44
NC(=O)CSc1nnc(Cc2ccc3c(c2)OCO3)o1	none
Cc1ccsc1-c1n[nH]c(=S)n1C1CCCCC1	VIM-2 inhibitor 31 | IMP-1 inh-2 inactive | VIM-2 FRET inh 57 | TEM-1 inh inactive | VIM-2 inh conf 42
CCc1c(C)nc2ncnn2c1NCCc1ccc(OC)c(OC)c1	VIM-2 inhibitor 34 | IMP-1 inh-2 inactive | VIM-2 FRET inh inactive | TEM-1 inh inactive | VIM-2 inh conf 55
Cc1ccc(C(=O)NCCCN2CCOCC2)c(Cl)c1	none
Cc1cc(OCC(=O)Nc2cccnc2)c2c(C)cc(=O)oc2c1	VIM-2 inhibitor 21 | IMP-1 inh-2 inactive | VIM-2 FRET inh inactive | TEM-1 inh inactive | VIM-2 inh conf 33
COc1ccc(Nc2c3c(nc4ccccc24)CCCC3)cc1OC	VIM-2 inhibitor 16 | IMP-1 inh-2 inactive | VIM-2 FRET inh inactive | TEM-1 inh inactive | VIM-2 inh conf 30
Cc1cccn2c(=O)c3cc(C(=O)N4CCCC(C)C4)sc3nc12 (stereo unspecified)	VIM-2 inhibitor 15 | IMP-1 inh-2 inactive | VIM-2 FRET inh inactive | TEM-1 inh inactive | VIM-2 inh conf 21
O=C(CSc1nnc(-c2cccs2)n1CC1CCCO1)c1cc2ccccc2o1 (stereo unspecified)	VIM-2 inhibitor 14 | IMP-1 inh-2 inactive | VIM-2 FRET inh 31 | TEM-1 inh inactive | VIM-2 inh conf 17
c1ccc2c(c1)oc1c(Nc3ccc(CN4CCOCC4)cc3)ncnc12	VIM-2 inhibitor 15 | IMP-1 inh-2 inactive | VIM-2 FRET inh inactive | TEM-1 inh inactive | VIM-2 inh conf 25
CC(Sc1nc(N)c(NC(=O)c2ccc(Br)o2)c(=O)[nH]1)C(=O)O (stereo unspecified)	none

Bioassay records deposited in PubChem by several laboratories.
